The source made the active and inactive calls. The rule behind the calls is not given here.
Columns and labels:
Mus musculus [1] = test: Activity at cathepsin S in zymosan-induced inflammatory paw edema mouse model assessed as ipsi/contralateral paw fluorescent signal at 20 uM, iv in presence of 10 to 30 ug/ml E-64; type: functional, organism-based; conditions: in the assay text read “10 to 30 mg/kg” for “10 to 30 ug/ml”
Method in brief: (§1)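 Zymosan paw inflammation; groups n = 3. Dexamethasone 10 mg/kg oral in 0.6% methylcellulose/0.5% Tween80 1 day before zymosan, shortly after, and 1 h before probe; or E-64 10 or 30 mg/kg ip in 40% DMSO/PBS 2 days and 1 day before, shortly after zymosan, and 1 h before probe. Probe 20 µM iv (800 nmol/kg) 24 h post-zymosan; ipsi/contralateral paw fluorescence imaged.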

[2] = target: Matrix metalloproteinase-9 (Homo sapiens) (UniProt P14780); test: Activity at MMP9
Method in brief: (§2)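 Recombinant protease (10–40 nM final) incubated with 60.0 µM probe substrate; NIR fluorescence of cleaved quenched probe measured as in the in vitro cathepsin assay (λex 710 nm, λem 767 nm).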

Mus musculus [3] = test: Activity at cathepsin S in zymosan-induced inflammatory paw edema mouse model assessed as ipsi/contralateral paw fluorescent signal at 20 uM, iv in presence of Dexamethasone; type: functional, organism-based; method in brief: as §1
[4] = target: Stromelysin-1 (Homo sapiens) (UniProt P08254); test: Activity at MMP3; method in brief: as §2
[5] = target: Neutrophil collagenase (Homo sapiens) (UniProt P22894); test: Activity at MMP8; method in brief: as §2
Mus musculus [6] = test: Activity at cathepsin S in zymosan-induced inflammatory paw edema mouse model assessed as ipsi/contralateral paw fluorescent signal at 20 uM, iv after 180 mins; type: functional, organism-based
Method in brief: (§3)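 Mice given zymosan in one hind paw (n = 3); 24 h later 20 µM probe in PBS iv via tail vein (800 nmol/kg). Under 1.5–2% isoflurane, body temperature held with heating pads; tail and upper body masked; images at 10 min, 1, 3, 6, 24 h; identical ROIs over both hind paws, ipsi/contralateral ratio.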

Mus musculus [7] = test: Activity at cathepsin S in zymosan-induced inflammatory paw edema mouse model assessed as ipsi/contralateral paw fluorescent signal at 20 uM, iv after 10 mins; type: functional, organism-based; method in brief: as §3
Mus musculus [8] = test: Activity at cathepsin S in zymosan-induced inflammatory paw edema mouse model assessed as ipsi/contralateral paw fluorescent signal at 13.3 uM, iv after 24 hrs; type: functional, organism-based
[9] = target: Matrix metalloproteinase-14 (Homo sapiens) (UniProt P50281); test: Activity at MMP14; method in brief: as §2
[10] = system: CC(C)(C)OC(=O)NCC[C@H](NC(=O)[C@H](CC1CCCCC1)NC(=O)N1CCOCC1)C(=O)NCCNC(=O)OCC1c2ccccc2-c2ccccc21; test: Activity at recombinant cathepsin B
Method in brief: (§4)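 Active-site-titrated (E-64) recombinant human cathepsins B, L, S and in-house cathepsin K, 10 nM final in pH 6.5 acetate/HEPES buffer with 300 mM NaCl, 0.001% Pluronic and L-cysteine; DMSO-dissolved Cy7/BHQ-3 quenched substrate 0.8–40 µM final (DMSO ≤1%); fluorescence read at 25 °C (λex 710, λem 767 nm); steady-state data fitted by non-linear least squares to Michaelis–Menten with substrate inhibition.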

[11] = system: CC(C)(C)OC(=O)NCC[C@H](NC(=O)[C@H](CC1CCCCC1)NC(=O)N1CCOCC1)C(=O)NCCNC(=O)OCC1c2ccccc2-c2ccccc21; test: Ratio of Kcat/Km for recombinant cathepsin B; method in brief: as §4

Chain of Stromelysin-1 (Homo sapiens) (P08254 100-477 limits assumed): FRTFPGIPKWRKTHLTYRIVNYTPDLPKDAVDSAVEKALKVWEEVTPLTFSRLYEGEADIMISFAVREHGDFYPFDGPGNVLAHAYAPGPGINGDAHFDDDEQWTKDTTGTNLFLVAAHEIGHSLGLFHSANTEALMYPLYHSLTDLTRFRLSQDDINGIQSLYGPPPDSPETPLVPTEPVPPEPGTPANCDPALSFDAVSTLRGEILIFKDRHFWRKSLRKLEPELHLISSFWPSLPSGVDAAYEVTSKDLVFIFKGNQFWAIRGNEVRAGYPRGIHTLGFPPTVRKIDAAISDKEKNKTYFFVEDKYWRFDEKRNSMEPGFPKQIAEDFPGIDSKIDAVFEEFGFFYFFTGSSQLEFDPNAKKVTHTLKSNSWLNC
Chain of Matrix metalloproteinase-9 (Homo sapiens) (P14780 whole entry): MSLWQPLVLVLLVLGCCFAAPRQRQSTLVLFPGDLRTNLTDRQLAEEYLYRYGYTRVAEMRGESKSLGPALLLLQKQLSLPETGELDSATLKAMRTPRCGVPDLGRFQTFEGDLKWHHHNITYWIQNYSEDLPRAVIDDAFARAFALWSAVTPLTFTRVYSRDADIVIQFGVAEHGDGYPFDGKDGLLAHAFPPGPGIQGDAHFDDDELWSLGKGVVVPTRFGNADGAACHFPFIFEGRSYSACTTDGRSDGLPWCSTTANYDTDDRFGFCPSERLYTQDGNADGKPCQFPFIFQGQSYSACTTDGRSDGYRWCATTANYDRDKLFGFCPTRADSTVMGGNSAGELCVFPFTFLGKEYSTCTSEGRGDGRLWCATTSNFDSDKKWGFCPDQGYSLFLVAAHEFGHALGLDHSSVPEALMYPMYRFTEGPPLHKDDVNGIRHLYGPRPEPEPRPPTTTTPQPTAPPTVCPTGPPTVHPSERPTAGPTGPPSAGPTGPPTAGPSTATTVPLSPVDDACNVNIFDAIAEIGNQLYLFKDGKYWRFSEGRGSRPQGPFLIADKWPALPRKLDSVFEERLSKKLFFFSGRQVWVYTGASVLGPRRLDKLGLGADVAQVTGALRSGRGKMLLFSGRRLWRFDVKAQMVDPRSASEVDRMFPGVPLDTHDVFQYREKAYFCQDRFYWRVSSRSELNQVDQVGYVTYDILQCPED
Chain of Neutrophil collagenase (Homo sapiens) (P22894 101-467 limits assumed): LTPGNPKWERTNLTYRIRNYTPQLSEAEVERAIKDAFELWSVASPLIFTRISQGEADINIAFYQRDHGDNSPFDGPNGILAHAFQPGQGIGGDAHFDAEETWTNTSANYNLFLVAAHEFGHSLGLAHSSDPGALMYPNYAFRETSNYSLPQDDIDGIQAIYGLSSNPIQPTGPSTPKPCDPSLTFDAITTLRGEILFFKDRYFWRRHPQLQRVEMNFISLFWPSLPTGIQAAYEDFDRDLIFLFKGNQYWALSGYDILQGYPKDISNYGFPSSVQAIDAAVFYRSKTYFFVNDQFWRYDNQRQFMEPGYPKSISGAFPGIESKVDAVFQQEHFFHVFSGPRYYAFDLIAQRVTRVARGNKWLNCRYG

| Activity [2] | Activity [4] | Activity [5] | Activity [9] | Compound | Activity (Mus musculus [1]) | Activity (Mus musculus [3]) | Activity (Mus musculus [6]) | Activity (Mus musculus [7]) | Activity (Mus musculus [8]) | Km [10] | kcat/Km [11] |
| --- | --- | --- | --- | --- | --- | --- | --- | --- | --- | --- | --- |
| inactive | inactive | inactive | inactive | CCN(CC)c1ccc2nc3ccc(/N=N/c4ccc(N(C)CCCC(=O)NCCNC(=O)[C@H](CCNC(=O)CCCCCN5\C(=C/C=C/C=C/C=C/C6N(CC)c7ccc(S(=O)(=O)O)cc7C6(C)C)C(C)(C)c6cc(S(=O)(=O)[O-])ccc65)NC(=O)[C@H](CC5CCCCC5)NC(=O)N5CCOCC5)cc4)cc3[n+](-c3ccccc3)c2c1 (stereo partly specified) | inactive | inactive | Active | Active | Active |  |  |
|  |  |  |  | Cathepsin B (Homo sapiens) (from UniProt P07858) |  |  |  |  |  | 3.2 mM | 332 M⁻¹ s⁻¹ |
